Measurements reported in ChEMBL document CHEMBL1687814, “Testing nucleoside analogues as inhibitors of Bacillus anthracis spore germination in vitro and in macrophage cell culture” (Antimicrob Agents Chemother, 2010).
The source made the active and inactive calls. The calls are words filed in the database; no cut-off is given here.

What was measured:
J774.A1 = assay: Cytotoxicity against mouse J774A1 cells; format: cell-based
Outline: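 Uninfected J774A.1 macrophages, seeded at 8 × 10^5 cells/ml in serum-free DMEM, were given analogues at various final concentrations. Necrosis was assessed by 20 μM propidium iodide fluorescence at 617 nm, in parallel with the infected wells.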

Bacillus anthracis [1] = assay: Inhibition of inosine/L-alanine-induced Bacillus anthracis Sterne 34F2 spore germination pretreated for 15 mins before inosine/L-alanine challenge; format: functional, organism-based
Bacillus anthracis [2] = assay: Activation of Bacillus anthracis Sterne 34F2 spore germination after 1 hr; format: functional, organism-based
Bacillus anthracis [3] = assay: Antibacterial activity against Bacillus anthracis Sterne 34F2 infected in mouse J774A.1 cells assessed as protection against bacteria-induced cytotoxicity using propidium iodide staining after 3 hrs measured every hours for up to 7 hrs; format: functional, organism-based
[4] = Increase of Bacillus anthracis Sterne 34F2-induced cytotoxicity in mouse J774A.1 cells using propidium iodide staining measured after 5 hrs infection; format: cell-based; conditions: bacillus anthracis str. sterne
Bacillus anthracis [5] = assay: Ratio of IC50 for inosine/L-alanine-induced Bacillus anthracis Sterne 34F2 spore germination to IC50 for Bacillus anthracis Sterne 34F2 infected in mouse J774A.1 cells assessed as protection against bacteria-induced cytotoxicity; format: functional
[6] = Bacillus anthracis, Sterne 34F2, J774.A1, read-out: IC50
[7] = Bacillus anthracis, Sterne 34F2, read-out: IC50

| Compound | Activity (J774.A1) | IC50 (Bacillus anthracis [1]) | Activity (Bacillus anthracis [2]) | IC50 (Bacillus anthracis [3]) | IC50 (Bacillus anthracis [3]; [6]) [µM] | Activity [4] | IC50 (Bacillus anthracis [1]; [7]) [µM] | Ratio IC50 (Bacillus anthracis [5]) |
| --- | --- | --- | --- | --- | --- | --- | --- | --- |
| Nc1ncnc2c1nc(N)n2[C@@H]1O[C@H](CO)[C@@H](O)[C@H]1O | Non-toxic | Not Active | inactive | Not Active | – | – | – | – |
| OC[C@H]1O[C@@H](n2cnc3cncnc32)[C@H](O)[C@@H]1O [NEBULARINE] | Non-toxic | Not Active | – | Not Active | – | – | – | – |
| Nc1nc2nc[nH]c2c(=S)[nH]1 [THIOGUANINE] | Non-toxic | Not Active | – | – | 2 | – | – | – |
| Nc1cc(S)nc(N)n1 | Non-toxic | Not Active | inactive | Not Active | – | – | – | – |
| Sc1ncccn1 [2-MERCAPTOPYRIMIDINE] | Non-toxic | Not Active | inactive | Not Active | – | – | – | – |
| Nc1nc2c(nc(O)n2[C@@H]2O[C@H](CO)[C@@H](O)[C@H]2O)c(=O)[nH]1 [8-HYDROXYGUANOSINE] | Non-toxic | Not Active | – | Not Active | – | Toxic | – | – |
| Nc1nc(=O)[nH]c2c1ncn2[C@@H]1O[C@H](CO)[C@@H](O)[C@H]1O [ISOGUANOSINE] | Non-toxic | Not Active | – | Not Active | – | – | – | – |
| OC[C@H]1O[C@@H](n2cnc3c(N4CCCCC4)ncnc32)[C@H](O)[C@@H]1O | Non-toxic | – | – | Not Active | – | – | 1090 | – |
| Nc1nc(Cl)c2nc[nH]c2n1 [6-CHLOROGUANINE] | Non-toxic | Not Active | – | – | 200 | – | – | – |
| CSc1ncnc2c1ncn2[C@@H]1O[C@H](CO)[C@@H](O)[C@H]1O | Non-toxic | – | – | Not Active | – | – | 320 | – |
| OC[C@H]1O[C@@H](n2cnc3c(Cl)ncnc32)[C@H](O)[C@@H]1O | Non-toxic | Not Active | – | Not Active | – | – | – | – |
| Nc1nc(N)c2ncn([C@@H]3O[C@H](CO)[C@@H](O)[C@H]3O)c2n1 | Non-toxic | – | – | Not Active | – | – | 700 | – |
| CN(Cc1ccccc1)c1ncnc2c1ncn2[C@@H]1O[C@H](CO)[C@@H](O)[C@H]1O | Non-toxic | – | – | Not Active | – | Toxic | 120 | – |
| CCN(CC)c1ncnc2c1ncn2[C@@H]1O[C@H](CO)[C@@H](O)[C@H]1O | Non-toxic | – | – | Not Active | – | – | 310 | – |
| Sc1ncnc2nc[nH]c12 [MERCAPTOPURINE ANHYDROUS] | Non-toxic | Not Active | – | – | 400 | – | – | – |
| OC[C@H]1O[C@@H](n2cnc3c(O)nc(O)nc32)[C@H](O)[C@@H]1O [XANTHOSINE] | Non-toxic | – | – | Not Active | – | – | 7190 | – |
| Nc1ncnc2c1ncn2[C@@H]1O[C@H](CO)[C@@H](O)[C@H]1O [ADENOSINE] | Non-toxic | Not Active | – | Not Active | – | – | – | – |
| O=c1ncnc2n([C@H]3O[C@@H](CO)[C@H](O)[C@@H]3O)[nH]cc1-2 [ALLOPURINOL RIBOSIDE] | Non-toxic | Not Active | – | – | 650 | – | – | – |
| OC[C@H]1O[C@@H](n2cnc3c(O)ncnc32)[C@H](O)[C@@H]1O [INOSINE] | Non-toxic | – | – | – | – | – | – | – |
| Nc1nc2c(ncn2[C@@H]2O[C@H](CO)[C@@H](O)[C@H]2O)c(=S)[nH]1 [THIOGUANOSINE] | Non-toxic | – | – | – | 4 | – | 1000 | 300 |
| Nc1ncnc2c1ccn2[C@@H]1O[C@H](CO)[C@@H](O)[C@H]1O [TUBERCIDIN] | Non-toxic | Not Active | – | Not Active | – | – | – | – |
| C[n+]1cn([C@@H]2O[C@H](CO)[C@@H](O)[C@H]2O)c2nc[nH]c(=O)c21 | Non-toxic | Not Active | – | Not Active | – | – | – | – |
| OC[C@H]1O[C@@H](n2cnc3c(S)ncnc32)[C@H](O)[C@@H]1O [THIOINOSINE] | Non-toxic | Not Active | – | – | 40 | – | – | – |

| Compound | Activity (J774.A1) | IC50 (Bacillus anthracis [1]) | Activity (Bacillus anthracis [2]) | IC50 (Bacillus anthracis [3]) | IC50 (Bacillus anthracis [3]; [6]) [µM] | Activity [4] | IC50 (Bacillus anthracis [1]; [7]) [µM] | Ratio IC50 (Bacillus anthracis [5]) |
| --- | --- | --- | --- | --- | --- | --- | --- | --- |
| Nc1ncc2ncn([C@@H]3O[C@H](CO)[C@@H](O)[C@H]3O)c2n1 | Non-toxic | – | – | Not Active | – | – | 380 | – |
| CC(=O)N1CCN(c2ncnc3c2ncn3[C@@H]2O[C@H](CO)[C@@H](O)[C@H]2O)CC1 | Non-toxic | – | – | Not Active | – | – | 50 | – |
| CCCN(CCC)c1ncnc2c1ncn2[C@@H]1O[C@H](CO)[C@@H](O)[C@H]1O | Non-toxic | – | – | Not Active | – | – | 760 | – |
| C[C@@H](N)C(=O)O [D-ALANINE] | Non-toxic | – | – | – | 20 | – | 20 | – |
| Nc1nc2c(ncn2[C@@H]2O[C@H](CO)[C@@H](O)[C@H]2O)c(=O)[nH]1 [GUANOSINE] | Non-toxic | Not Active | – | Not Active | – | – | – | – |
| Nc1nc2c(ncn2COC(CO)CO)c(=O)[nH]1 [GANCICLOVIR] | Non-toxic | Not Active | – | Not Active | – | – | – | – |
| N#Cc1ncnc2nc[nH]c12 | Non-toxic | Not Active | – | Not Active | – | – | – | – |
| CNc1ncnc2c1ncn2[C@@H]1O[C@H](CO)[C@@H](O)[C@H]1O | Non-toxic | – | – | Not Active | – | – | 190 | – |
| Sc1ccccn1 [2-MERCAPTOPYRIDINE] | Non-toxic | Not Active | inactive | Not Active | – | – | – | – |
| O=C(Nc1ncnc2c1ncn2[C@@H]1O[C@H](CO)[C@@H](O)[C@H]1O)c1ccccc1 | Non-toxic | – | – | Not Active | – | Toxic | 1140 | – |
| c1ccc(CNc2ncnc3nc[nH]c23)cc1 [6-BENZYLAMINOPURINE] | Non-toxic | – | – | Not Active | – | – | 1550 | – |
| Sc1ccncc1 [4-MERCAPTOPYRIDINE] | Non-toxic | Not Active | inactive | Not Active | – | – | – | – |
| CN(C)c1ncnc2c1ncn2[C@@H]1O[C@H](CO)[C@@H](O)[C@H]1O | Non-toxic | Not Active | – | Not Active | – | – | – | – |
| COc1nc(N)nc2c1ncn2[C@@H]1O[C@H](CO)[C@@H](O)[C@H]1O | Non-toxic | – | – | Not Active | – | – | 350 | – |
| Oc1ncnc2[nH]ncc12 [ALLOPURINOL] | Non-toxic | Not Active | – | Not Active | – | – | – | – |
| CCOC(=O)C1CCCN(c2ncnc3c2ncn3[C@@H]2O[C@H](CO)[C@@H](O)[C@H]2O)C1 (stereo partly drawn) | Non-toxic | – | – | Not Active | – | – | 700 | – |
| O=c1cc[nH]c(=S)[nH]1 [THIOURACIL] | Non-toxic | Not Active | inactive | Not Active | – | – | – | – |
| CSc1nc2ccccc2[nH]1 | Non-toxic | Not Active | – | Not Active | – | – | – | – |
| OC[C@H]1O[C@@H](n2cnc3c(SCc4ccccc4)ncnc32)[C@H](O)[C@@H]1O [6-BENZYLTHIOINOSINE] | Non-toxic | – | – | – | 1040 | – | 50 | – |
| CC(C)=CCNc1ncnc2c1ncn2[C@@H]1O[C@H](CO)[C@@H](O)[C@H]1O [RIBOPRINE] | Non-toxic | – | – | Not Active | – | – | 360 | – |
| Nc1nc(Cl)c2ncn([C@@H]3O[C@H](CO)[C@@H](O)[C@H]3O)c2n1 | Non-toxic | – | – | – | 190 | – | 890 | – |
| Sc1nc2ccccc2[nH]1 [2-MERCAPTOBENZIMIDAZOLE] | Non-toxic | Not Active | – | Not Active | – | – | – | – |
